Source: ChEMBL document CHEMBL4673246, “Directing Drugs to Bugs: Antibiotic-Carbohydrate Conjugates Targeting Biofilm-Associated Lectins of Pseudomonas aeruginosa” (J Med Chem, 2020)
Converted amounts (≈) assume the structure as drawn.

Assays:
[1] = Inhibition of Pseudomonas aeruginosa ATCC 33347 LecA expressed in Escherichia coli BL21(DE3) cells incubated for 30 to 60 mins by (N-(fluorescein-5-yl)-N'-(beta-D-(m-aminophenyl)-galactopyranosyl)thiocarbamide) reporter based fluorescence polarization assay
In short: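 LecA at 40 μM with 20 nM fluorescein-galactoside reporter in TBS/Ca. Test compound serial dilutions in 30% DMSO co-solvent, triplicate. Incubation 30–60 min at room temperature, then fluorescence polarization read (ex 485, em 535 nm), blank-corrected for LecA alone. Four-parameter fit with plateaus fixed by the p-nitrophenyl β-D-galactoside control. At least three independent plates.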

[2] = tested on: Pseudomonas aeruginosa; assay: Antibacterial activity against Pseudomonas aeruginosa PA14 assessed as growth inhibition after 18 to 20 hrs in presence of PMBN by broth microdilution assay; format: functional; details: time 18-20 hrs
In short: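 Cation-supplemented Mueller-Hinton broth II; final inoculum 5 × 10^5 CFU/mL. Incubated at 37 °C for 18–20 h. MIC read visually as the lowest concentration without growth; at least three independent experiments.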

[3] = tested on: Pseudomonas aeruginosa; assay: Antibacterial activity against Pseudomonas aeruginosa PAO1 assessed as growth inhibition after 18 to 20 hrs by broth microdilution assay; format: functional; details: time 18-20 hrs
In short: (§1)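 Overnight LB-agar colonies suspended to OD600 0.08–0.13, diluted 1:100; final inoculum 5 × 10^5 CFU/mL. 37 °C, 18–20 h, humid. MIC = lowest concentration without visible growth; range from at least three independent experiments.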

[4] = tested on: Pseudomonas aeruginosa; assay: Antibacterial activity against Pseudomonas aeruginosa PAO1 assessed as growth inhibition after 18 to 20 hrs in presence of PMBN by broth microdilution assay; format: functional; details: time 18-20 hrs
In short: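 Broth microdilution per EUCAST guidelines in Müller-Hinton broth II (Ca2+/Mg2+ supplemented, pH 7.3). Colonies from overnight LB-agar plates were suspended to OD600 0.08–0.13, diluted 1:100, final inoculum 5 × 10^5 CFU/mL. PMBN at 2 μg/mL was added to the inoculum where indicated. Incubation 37 °C, 18–20 h. MIC was the lowest concentration with no visible growth. At least three independent experiments.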

[5] = tested on: Escherichia coli; assay: Antibacterial activity against Escherichia coli K-12 MG1655 assessed as growth inhibition after 18 to 20 hrs by broth microdilution assay; format: functional; details: time 18-20 hrs; in short: as §1
[6] = tested on: Escherichia coli; assay: Antibacterial activity against Escherichia coli DSM 1116 assessed as growth inhibition after 18 to 20 hrs by broth microdilution assay; format: functional; details: time 18-20 hrs
In short: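 Broth microdilution per EUCAST guidelines in Müller-Hinton broth II (Ca2+/Mg2+ supplemented, pH 7.3). Test range 128 to 0.125 μg/mL, from DMSO stocks. Colonies from overnight LB-agar plates were suspended to OD600 0.08–0.13, diluted 1:100, final inoculum 5 × 10^5 CFU/mL. PMBN at 2 μg/mL was added to the inoculum where indicated. Incubation 37 °C, 18–20 h. MIC was the lowest concentration with no visible growth. At least three independent experiments.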

[7] = Inhibition of Pseudomonas aeruginosa PAO1 LecB expressed in Escherichia coli BL21(DE3) cells incubated for 4 to 8 hrs by (N-(fluorescein-5-yl)-N'-(alpha-L-fucopyranosyl ethylene)thiocarbamide) reporter based fluorescence polarization assay
[8] = Inhibition of Pseudomonas aeruginosa PA14 LecB expressed in Escherichia coli BL21(DE3) cells incubated for 4 to 8 hrs by (N-(fluorescein-5-yl)-N'-(alpha-L-fucopyranosyl ethylene)thiocarbamide) reporter based fluorescence polarization assay
[9] = tested on: Pseudomonas aeruginosa; assay: Antibacterial activity against Pseudomonas aeruginosa PA14 assessed as growth inhibition after 18 to 20 hrs by broth microdilution assay; format: functional; details: time 18-20 hrs; in short: as §1
[10] = tested on: Pseudomonas aeruginosa; assay: Antibacterial activity against Pseudomonas aeruginosa PA14 harboring LecA deletion mutant assessed as growth inhibition after 18 to 20 hrs by broth microdilution assay; format: functional; details: time 18-20 hrs; in short: as §1
[11] = tested on: Pseudomonas aeruginosa; assay: Antibacterial activity against Pseudomonas aeruginosa PA14 harboring LecB deletion mutant assessed as growth inhibition after 18 to 20 hrs by broth microdilution assay; format: functional; details: time 18-20 hrs; in short: as §1
[12] = tested on: Staphylococcus carnosus; assay: Antibacterial activity against Staphylococcus carnosus DSM 20501 assessed as growth inhibition after 18 to 20 hrs by broth microdilution assay; format: functional; details: time 18-20 hrs; in short: as §1
[13] = tested on: Pseudomonas aeruginosa; assay: Potency index ratio of Me-alpha-D-Gal IC50 to test compound IC50 for Inhibition of Pseudomonas aeruginosa ATCC 33347 LecA expressed in Escherichia coli BL21(DE3) cells
[14] = tested on: Pseudomonas aeruginosa; assay: Potency index ratio of pNP-beta-D-Gal IC50 to test compound IC50 for Inhibition of Pseudomonas aeruginosa ATCC 33347 LecA expressed in Escherichia coli BL21(DE3) cells
[15] = Cytotoxicity against human A549 cells assessed as growth inhibition at 100 uM after 48 hrs by MTT assay relative to control; format: cell-based; details: read-out: GI
In short: (§2)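 MTT assay: HEK293 or A549 cells seeded at 2 × 10^5 per well. Compounds (final DMSO 1%) were added 24 h after seeding. Living cell mass was read after 48 h.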

[16] = Cytotoxicity against HEK293 cells assessed as growth inhibition at 100 uM after 48 hrs by MTT assay relative to control; format: cell-based; details: human, read-out: GI; in short: as §2
[17] = Half life in human plasma at 40 uM measured up to 150 mins by LC-MS/MS analysis; format: ADME, cell-free
[18] = Clearance in human liver microsomes; format: ADME, Microsome
[19] = Protein binding in human plasma at 1 uM measured up to 6 hrs by LC-MS/MS analysis; format: ADME, cell-free
In short: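 Rapid equilibrium dialysis: human plasma diluted with PBS pH 7.4 on one side, PBS on the other, compound at 1 μM final. Shaken at 37 °C for 6 h. Sampled at 0, 5 and 6 h and quantified by LC-MS/MS. Binding calculated from the concentration difference between chambers. Warfarin as control.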

[20] = Clearance in mouse liver microsomes; format: ADME, Microsome

O=C(CCCCn1cc(CN2CCN(c3cc4c(cc3F)c(=O)c(C(=O)O)cn4C3CC3)CC2)nn1)Nc1ccc(S[C@@H]2O[C@H](CO)[C@H](O)[C@H](O)[C@H]2O)cc1
IC50 [1]: 28.3 µM
MIC [2]: 2 µg/mL
MIC [3]: 32 µg/mL (≈ 40.9 µM)
MIC [4]: 8 µg/mL
MIC [5]: 2 µg/mL (≈ 2.56 µM)
MIC [6]: 4 µg/mL (≈ 5.12 µM)

O=[N+]([O-])c1ccc(O[C@@H]2O[C@H](CO)[C@H](O)[C@H](O)[C@H]2O)cc1
IC50 [1]: 52.7 µM

C[C@@H]1O[C@H](CNS(=O)(=O)c2ccc(CCN=[N+]=[N-])s2)[C@@H](O)[C@H](O)[C@@H]1O
IC50 [7]: 3.91 µM
IC50 [8]: 1.87 µM

O=C(CCCCn1cc(CCN2CCN(c3cc4c(cc3F)c(=O)c(C(=O)O)cn4C3CC3)CC2)nn1)Nc1ccc(S[C@@H]2O[C@H](CO)[C@H](O)[C@H](O)[C@H]2O)cc1
MIC [9]: > 64 µg/mL
IC50 [1]: 26.2 µM
MIC [2]: 32 µg/mL
MIC [10]: > 64 µg/mL
MIC [11]: > 64 µg/mL
MIC [3]: > 64 µg/mL
MIC [4]: 32 µg/mL
MIC [5]: 16 µg/mL (≈ 20.1 µM)
MIC [6]: 4 µg/mL (≈ 5.03 µM)
MIC [12]: ≥ 64 µg/mL

[N-]=[N+]=NCCCC(=O)Nc1ccc(S[C@@H]2O[C@H](CO)[C@H](O)[C@H](O)[C@H]2O)cc1
IC50 [1]: 31.1 µM
Ratio IC50 [13]: < 3
Ratio IC50 [14]: < 2

O=C(O)c1cn(C2CC2)c2cc(N3CCNCC3)c(F)cc2c1=O [CIPROFLOXACIN]
inhibition at 48 h, 100 µM [15]: 18%
MIC [10]: 0.05 µg/mL (≈ 0.151 µM)
MIC [11]: 0.05 µg/mL (≈ 0.151 µM)
inhibition at 48 h, 100 µM [16]: 48%
MIC [5]: < 0.125 µg/mL
MIC [6]: < 0.125 µg/mL
MIC [12]: < 0.125 µg/mL

O=C(CCn1cc(CN2CCN(c3cc4c(cc3F)c(=O)c(C(=O)O)cn4C3CC3)CC2)nn1)Nc1ccc(S[C@@H]2O[C@H](CO)[C@H](O)[C@H](O)[C@H]2O)cc1
MIC [9]: 8 µg/mL (≈ 10.6 µM)
IC50 [1]: 32.2 µM
MIC [2]: 8 µg/mL
MIC [10]: 8 µg/mL (≈ 10.6 µM)
MIC [11]: 8 µg/mL (≈ 10.6 µM)
MIC [3]: 16 µg/mL (≈ 21.2 µM)
MIC [4]: 4 µg/mL
MIC [5]: 2 µg/mL (≈ 2.65 µM)
MIC [12]: 32 µg/mL (≈ 42.5 µM)

O=C(CCCn1cc(CN2CCN(c3cc4c(cc3F)c(=O)c(C(=O)O)cn4C3CC3)CC2)nn1)Nc1ccc(S[C@@H]2O[C@H](CO)[C@H](O)[C@H](O)[C@H]2O)cc1
MIC [9]: 8 µg/mL (≈ 10.4 µM)
IC50 [1]: 27.3 µM
MIC [2]: 4 µg/mL
MIC [10]: 8 µg/mL (≈ 10.4 µM)
MIC [11]: 8 µg/mL (≈ 10.4 µM)
MIC [3]: 16 µg/mL (≈ 20.8 µM)
MIC [4]: 4 µg/mL
MIC [5]: 1 µg/mL (≈ 1.3 µM)
MIC [6]: 2 µg/mL (≈ 2.6 µM)

CO[C@H]1O[C@H](CO)[C@H](O)[C@H](O)[C@H]1O
IC50 [1]: 71.7 µM

[N-]=[N+]=NCCC(=O)Nc1ccc(S[C@@H]2O[C@H](CO)[C@H](O)[C@H](O)[C@H]2O)cc1
IC50 [1]: 30.9 µM
Ratio IC50 [13]: < 3
Ratio IC50 [14]: < 2

O=C(CCCn1cc(CCN2CCN(c3cc4c(cc3F)c(=O)c(C(=O)O)cn4C3CC3)CC2)nn1)Nc1ccc(S[C@@H]2O[C@H](CO)[C@H](O)[C@H](O)[C@H]2O)cc1
MIC [9]: > 64 µg/mL
IC50 [1]: 29.3 µM
MIC [2]: 32 µg/mL
MIC [10]: > 64 µg/mL
MIC [11]: > 64 µg/mL
MIC [3]: > 64 µg/mL
MIC [4]: 32 µg/mL
MIC [5]: 16 µg/mL (≈ 20.5 µM)
MIC [6]: 4 µg/mL (≈ 5.12 µM)
MIC [12]: 64 µg/mL (≈ 81.9 µM)

O=C(Cn1cc(CCN2CCN(c3cc4c(cc3F)c(=O)c(C(=O)O)cn4C3CC3)CC2)nn1)Nc1ccc(S[C@@H]2O[C@H](CO)[C@H](O)[C@H](O)[C@H]2O)cc1
MIC [9]: ≥ 64 µg/mL
IC50 [1]: 21.6 µM
MIC [2]: 16 µg/mL
MIC [10]: ≥ 64 µg/mL
MIC [11]: ≥ 64 µg/mL
MIC [3]: > 64 µg/mL
MIC [4]: 32 µg/mL
MIC [5]: 8 µg/mL (≈ 10.6 µM)
MIC [12]: 64 µg/mL (≈ 84.9 µM)

O=C(Cn1cc(CN2CCN(c3cc4c(cc3F)c(=O)c(C(=O)O)cn4C3CC3)CC2)nn1)Nc1ccc(S[C@@H]2O[C@H](CO)[C@H](O)[C@H](O)[C@H]2O)cc1
inhibition at 48 h, 100 µM [15]: 5%
half-life at […], 40 µM [17]: > 2.5 h
IC50 [1]: 30.4 µM
MIC [2]: 4 µg/mL
MIC [3]: 16 µg/mL (≈ 21.6 µM)
inhibition at 48 h, 100 µM [16]: 8%
MIC [4]: 4 µg/mL
microsomal CLint [18]: 10 µL/min/mg
MIC [5]: 2 µg/mL (≈ 2.7 µM)
PPB [19]: 69%
microsomal CLint [20]: 10 µL/min/mg
MIC [12]: 32 µg/mL (≈ 43.3 µM)

C[C@@H]1O[C@H](CNS(=O)(=O)c2ccc(CCn3cc(CCN4CCN(c5cc6c(cc5F)c(=O)c(C(=O)O)cn6C5CC5)CC4)nn3)s2)[C@@H](O)[C@H](O)[C@@H]1O
MIC [2]: 64 µg/mL
IC50 [7]: 2.53 µM
MIC [4]: ≥ 64 µg/mL
MIC [5]: 16 µg/mL (≈ 20.6 µM)
IC50 [8]: 1 µM
MIC [6]: 32 µg/mL (≈ 41.2 µM)
MIC [12]: ≥ 64 µg/mL

[N-]=[N+]=NCCCCC(=O)Nc1ccc(S[C@@H]2O[C@H](CO)[C@H](O)[C@H](O)[C@H]2O)cc1
IC50 [1]: 29.9 µM
Ratio IC50 [13]: < 3
Ratio IC50 [14]: < 2

[N-]=[N+]=NCC(=O)Nc1ccc(S[C@@H]2O[C@H](CO)[C@H](O)[C@H](O)[C@H]2O)cc1
IC50 [1]: 31.7 µM
Ratio IC50 [13]: < 3
Ratio IC50 [14]: < 2

O=C(CCn1cc(CCN2CCN(c3cc4c(cc3F)c(=O)c(C(=O)O)cn4C3CC3)CC2)nn1)Nc1ccc(S[C@@H]2O[C@H](CO)[C@H](O)[C@H](O)[C@H]2O)cc1
MIC [9]: > 64 µg/mL
IC50 [1]: 28 µM
MIC [2]: 32 µg/mL
MIC [10]: > 64 µg/mL
MIC [11]: > 64 µg/mL
MIC [3]: > 64 µg/mL
MIC [4]: 32 µg/mL
MIC [5]: 16 µg/mL (≈ 20.8 µM)
MIC [12]: > 64 µg/mL
